According to ChEMBL document CHEMBL1144994, “Metal coordination-based inhibitors of adenylyl cyclase: novel potent P-site antagonists” (J Med Chem, 2003):

These compounds were tested against Adenylate cyclase type 5 (Homo sapiens, UniProt O95622) (assay: Inhibitory activity against recombinant human adenylate cyclase 5 expressed in HEK293 cells.).
Assay type: cell-based
In short: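 Membranes from HEK293 cells expressing human type V AC (1.4 µg/mL protein), stimulated with 25 nM activated recombinant GsR. Buffer: 60 mM HEPES pH 8.0, 0.6 mM EDTA, 0.01% BSA, 1 mM ATP, 2 mM IBMX, 2 mM MgCl₂. Reaction 30 min at 30 °C. cAMP product quantified by flash plate. Inhibition calculated against compound-free controls.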

Adenylate cyclase type 5, sequence (O95622 whole entry): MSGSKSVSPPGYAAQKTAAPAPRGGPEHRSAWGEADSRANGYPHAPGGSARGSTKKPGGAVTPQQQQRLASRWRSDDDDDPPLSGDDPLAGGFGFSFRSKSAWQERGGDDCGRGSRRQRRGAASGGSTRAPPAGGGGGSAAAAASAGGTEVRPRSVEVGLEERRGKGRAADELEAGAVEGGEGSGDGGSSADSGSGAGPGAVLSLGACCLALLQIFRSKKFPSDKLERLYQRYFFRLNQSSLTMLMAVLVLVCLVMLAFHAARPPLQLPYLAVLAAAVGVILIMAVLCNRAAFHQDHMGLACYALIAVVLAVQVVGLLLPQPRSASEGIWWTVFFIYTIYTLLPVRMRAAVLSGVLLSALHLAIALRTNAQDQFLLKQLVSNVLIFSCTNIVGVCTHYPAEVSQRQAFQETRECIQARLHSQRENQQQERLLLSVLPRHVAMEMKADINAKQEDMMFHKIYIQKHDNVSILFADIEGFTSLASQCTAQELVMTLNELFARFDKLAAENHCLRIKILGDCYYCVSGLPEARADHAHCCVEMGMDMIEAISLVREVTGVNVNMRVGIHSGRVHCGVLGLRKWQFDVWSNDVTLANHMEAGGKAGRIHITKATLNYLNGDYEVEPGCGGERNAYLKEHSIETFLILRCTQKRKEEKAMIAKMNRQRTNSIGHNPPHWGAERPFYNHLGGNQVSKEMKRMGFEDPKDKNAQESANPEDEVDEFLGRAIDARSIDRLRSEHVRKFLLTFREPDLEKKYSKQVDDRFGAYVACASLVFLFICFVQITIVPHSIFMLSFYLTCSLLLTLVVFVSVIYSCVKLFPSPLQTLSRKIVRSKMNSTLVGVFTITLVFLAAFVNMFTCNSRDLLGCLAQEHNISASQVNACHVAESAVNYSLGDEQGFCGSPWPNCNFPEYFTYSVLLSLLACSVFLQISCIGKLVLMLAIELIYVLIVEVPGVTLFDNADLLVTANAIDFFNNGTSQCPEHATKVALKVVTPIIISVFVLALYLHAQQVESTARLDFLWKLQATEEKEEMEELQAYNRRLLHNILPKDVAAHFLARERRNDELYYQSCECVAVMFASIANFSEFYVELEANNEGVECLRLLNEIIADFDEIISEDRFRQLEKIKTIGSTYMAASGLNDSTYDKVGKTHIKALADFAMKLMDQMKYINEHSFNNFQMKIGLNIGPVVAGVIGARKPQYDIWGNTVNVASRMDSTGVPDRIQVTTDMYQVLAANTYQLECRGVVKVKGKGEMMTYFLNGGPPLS

`Nc1ncnc2c1ncn2[C@H]1CC[C@H](CC(=O)O)C1` and `Nc1ncnc2c1ncn2[C@@H]1CC[C@H](CC(=O)O)C1` cannot be ordered by IC50: over 100 µM for the first, over 200 µM for the second.

Compared with `Nc1ncnc2c1ncn2[C@H]1CC[C@@H](C(=O)NO)C1`, `Nc1ncnc2c1ncn2[C@H]1CC[C@H](C(=O)NO)C1` (single isomer, unassigned) is 23-fold lower in IC50: 4.6 µM for the first, 0.2 µM for the second.

Going from `Nc1ncnc2c1ncn2[C@@H]1CC[C@@H](CC(=O)NO)C1` to `Nc1ncnc2c1ncn2[C@H]1CC[C@H](CC(=O)NO)C1`, the IC50 rises from 0.6 µM to 9.4 µM (16-fold). The first is the more potent here.

Compared with `Nc1ncnc2c1ncn2[C@H]1C=C[C@H](CC(=O)O)C1`, `Nc1ncnc2c1ncn2[C@@H]1C=C[C@H](CC(=O)O)C1` is 8.9-fold higher in IC50: 8.2 µM for the first, 73.2 µM for the second. The first is the more potent here.

First: Nc1ncnc2c1ncn2[C@H]1CC[C@@H](CC(=O)NO)C1
Second: Nc1ncnc2c1ncn2[C@@H]1CC[C@H](CC(=O)NO)C1
The IC50 of the first is 2.2-fold lower: 25.1 µM for the first, 55 µM for the second. The first is the more potent here.

First: Nc1ncnc2c1ncn2[C@H]1C=C[C@H](CC(=O)NO)C1
Second: Nc1ncnc2c1ncn2[C@@H]1C=C[C@H](CC(=O)NO)C1
The IC50 of the first is 6.5-fold lower: 0.4 µM for the first, 2.6 µM for the second.

First: Nc1ncnc2c1ncn2[C@@H]1C=C[C@H](C(=O)NO)C1
Second: Nc1ncnc2c1ncn2[C@H]1C=C[C@H](C(=O)NO)C1
The IC50 of the first is higher: over 200 µM for the first, 4.9 µM for the second. The second is the more potent here.

`Nc1ncnc2c1ncn2[C@@H]1CC[C@@H](C(=O)NO)C1` (single isomer, unassigned) and `Nc1ncnc2c1ncn2[C@@H]1CC[C@H](C(=O)NO)C1` cannot be ordered by IC50: 78 µM for the first, over 70 µM for the second.

Compared with `Nc1ncnc2c1ncn2[C@H]1CC[C@H](OCC(=O)NO)C1`, `Nc1ncnc2c1ncn2[C@H]1CC[C@@H](CC(=O)O)C1` is higher in IC50: 10.8 µM for the first, over 200 µM for the second. The first is the more potent here.

`Nc1ncnc2c1ncn2[C@H]1C=C[C@H](OCC(=O)NO)C1` and `Nc1ncnc2c1ncn2[C@H]1C=C[C@@H](CC(=O)NO)C1` are within 1.5-fold of each other in IC50: 13.6 µM for the first, 16.3 µM for the second.

Going from `Nc1ncnc2c1ncn2[C@@H]1CC[C@@H](CC(=O)O)C1` to `Nc1ncnc2c1ncn2[C@@H]1C=C[C@@H](CC(=O)O)C1`, the IC50 rises from 28.8 µM to over 200 µM.

Compared with `Nc1ncnc2c1ncn2[C@@H]1C=C[C@@H](C(=O)NO)C1`, `Nc1ncnc2c1ncn2[C@H]1C=C[C@@H](C(=O)NO)C1` is 1.9-fold higher in IC50: 100 µM for the first, 188 µM for the second. The first is the more potent here.

First: Nc1ncnc2c1ncn2[C@@H]1C=C[C@@H](CC(=O)NO)C1
Second: Nc1ncnc2c1ncn2[C@H]1C=C[C@@H](CC(=O)O)C1
The IC50 of the first is lower: 4.3 µM for the first, over 200 µM for the second. The first is the more potent here.
